The values that follow come from ChEMBL document CHEMBL4325852, “Design, synthesis, and discovery of ocotillol-type amide derivatives as orally available modulators of P-glycoprotein-mediated multidrug resistance” (Eur J Med Chem, 2019).

Common to all, as to assay type: cell-based
The target of data set [1] is T1, ATP-dependent translocase ABCB1 (Homo sapiens, UniProt P08183). Put plainly: Reversal of P-gp-mediated multidrug resistance in human KBV cells assessed as potentiation of paclitaxel-induced cytotoxicity by measuring cell survival at 10 uM after 72 hrs by MTT assay (reference value: 104 +/- 8%).
T1 sequence (P08183 whole entry): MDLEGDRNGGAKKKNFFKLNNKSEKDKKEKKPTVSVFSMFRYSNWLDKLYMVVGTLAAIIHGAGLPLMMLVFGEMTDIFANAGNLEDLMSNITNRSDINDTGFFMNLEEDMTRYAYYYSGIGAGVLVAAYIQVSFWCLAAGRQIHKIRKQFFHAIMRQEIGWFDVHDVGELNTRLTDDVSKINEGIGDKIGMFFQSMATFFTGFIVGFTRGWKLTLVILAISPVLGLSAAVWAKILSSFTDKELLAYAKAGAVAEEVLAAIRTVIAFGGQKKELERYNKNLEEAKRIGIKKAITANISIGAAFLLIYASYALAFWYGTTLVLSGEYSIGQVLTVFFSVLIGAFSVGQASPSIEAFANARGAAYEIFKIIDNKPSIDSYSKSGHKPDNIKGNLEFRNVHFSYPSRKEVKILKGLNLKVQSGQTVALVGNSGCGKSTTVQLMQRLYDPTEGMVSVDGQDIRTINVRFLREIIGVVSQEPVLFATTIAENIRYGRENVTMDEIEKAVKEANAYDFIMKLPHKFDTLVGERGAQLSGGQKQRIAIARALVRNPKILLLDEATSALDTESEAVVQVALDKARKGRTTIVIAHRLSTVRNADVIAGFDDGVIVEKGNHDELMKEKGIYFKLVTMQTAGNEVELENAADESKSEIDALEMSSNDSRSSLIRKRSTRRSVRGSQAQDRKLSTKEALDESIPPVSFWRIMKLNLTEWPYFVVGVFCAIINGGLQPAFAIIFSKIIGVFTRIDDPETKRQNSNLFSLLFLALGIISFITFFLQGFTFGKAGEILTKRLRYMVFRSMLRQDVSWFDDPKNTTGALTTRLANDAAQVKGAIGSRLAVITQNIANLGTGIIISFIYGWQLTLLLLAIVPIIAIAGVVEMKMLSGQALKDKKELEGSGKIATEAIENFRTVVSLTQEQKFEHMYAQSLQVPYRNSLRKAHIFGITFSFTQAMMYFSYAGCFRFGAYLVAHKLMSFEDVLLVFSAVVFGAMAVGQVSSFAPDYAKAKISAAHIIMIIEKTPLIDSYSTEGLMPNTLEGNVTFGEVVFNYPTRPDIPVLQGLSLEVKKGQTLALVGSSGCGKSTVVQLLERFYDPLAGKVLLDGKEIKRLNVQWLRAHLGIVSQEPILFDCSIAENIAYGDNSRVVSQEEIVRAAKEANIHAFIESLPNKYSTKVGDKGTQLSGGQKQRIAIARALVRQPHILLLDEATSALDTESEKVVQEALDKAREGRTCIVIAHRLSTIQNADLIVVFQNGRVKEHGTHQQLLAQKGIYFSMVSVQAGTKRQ
Data set [2] addresses T1, ATP-dependent translocase ABCB1. The data set can be described thus: Reversal of P-gp-mediated multidrug resistance in human KBV cells assessed as potentiation of paclitaxel-induced cytotoxicity by measuring cell survival at 5 uM after 72 hrs by MTT assay (reference value: 104 +/- 8%). In general terms: Formazan colour is commonly taken as a measure of viable cells.
Data set [3] in a line: Cytotoxicity against human KBV cells assessed as cell survival at 10 uM after 72 hrs by MTT assay relative to control. Conditions: read-out: Survival. In short, it runs like this:
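KBV (Pgp-overexpressing MDR line) grown in DMEM/10% FCS, kept in 10 nM paclitaxel; seeded, compound (DMSO stock) added next day, 72 h; MTT 2 h, formazan in DMSO, A570 gives survival vs DMSO solvent control; n = 1-3 independent experiments, mean ± SD.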

For the compound `CCCCCC(=O)N[C@H]1CC[C@]2(C)[C@H]3C[C@@H](O)[C@@H]4[C@@H]([C@]5(C)CC[C@H](C(C)(C)O)O5)CC[C@@]4(C)[C@]3(C)CC[C@H]2C1(C)C`, the Survival in data set [1] is on record as 43%; in data set [2] it was 69%. Further, the viability at 72 h, 10 µM in data set [3] stood at 101%.

As for `CC(C)(O)[C@H]1CC[C@@](C)([C@H]2CC[C@]3(C)[C@@H]2[C@H](O)C[C@@H]2[C@@]4(C)CC[C@H](NC(=O)c5cccnc5)C(C)(C)[C@@H]4CC[C@]23C)O1`, the Survival in data set [1] was found to be 49%; in data set [2] it was 55%. Besides, the viability at 72 h, 10 µM in data set [3] amounted to 87%.

Consider `CC(C)(O)[C@H]1CC[C@@](C)([C@H]2CC[C@]3(C)[C@@H]2[C@H](O)C[C@@H]2[C@@]4(C)CC[C@H](NC(=O)CN)C(C)(C)[C@@H]4CC[C@]23C)O1`, for which the figures for the Survival in data set [1] and in data set [2] were 49% and 99%, respectively. In addition, the viability at 72 h, 10 µM in data set [3] came out at 103%.

On to `CC(C)(O)[C@H]1CC[C@@](C)([C@H]2CC[C@]3(C)[C@@H]2[C@H](O)C[C@@H]2[C@@]4(C)CC[C@H](O)C(C)(C)[C@@H]4CC[C@]23C)O1`, for which the Survival in data set [1] is listed as 95%. Moreover, the viability at 72 h, 10 µM in data set [3] was 94%.

Turning to `CC(C)(O)[C@@H]1CC[C@@](C)([C@H]2CC[C@]3(C)[C@@H]2[C@H](O)C[C@@H]2[C@@]4(C)CC[C@H](NC(=O)CN)C(C)(C)[C@@H]4CC[C@]23C)O1`, the Survival in data set [1] came to 115%; in data set [2], 98%. In addition, in data set [3], the viability at 72 h, 10 µM came to 90%.

Consider `CC(C)(O)[C@@H]1CC[C@@](C)([C@H]2CC[C@]3(C)[C@@H]2[C@H](O)C[C@@H]2[C@@]4(C)CC[C@H](NC(=O)c5cccnc5)C(C)(C)[C@@H]4CC[C@]23C)O1`, for which the Survival in data set [1] is 61%; in data set [2], 115%. Moreover, the viability at 72 h, 10 µM in data set [3] worked out at 91%.

Turning to `CC(C)(O)[C@@H]1CC[C@@](C)([C@H]2CC[C@]3(C)[C@@H]2[C@H](O)C[C@@H]2[C@@]4(C)CC[C@H](NC(=O)CCCN)C(C)(C)[C@@H]4CC[C@]23C)O1`, the Survival in data set [1] is on record as 102%; in data set [2], 111%. Besides, the viability at 72 h, 10 µM in data set [3] is 105%.

With `CC(C)(O)[C@H]1CC[C@@](C)([C@H]2CC[C@]3(C)[C@@H]2[C@H](O)C[C@@H]2[C@@]4(C)CC[C@H](NC(=O)c5ccccc5C(=O)O)C(C)(C)[C@@H]4CC[C@]23C)O1`, the Survival worked out at 85% in data set [1] and 96% in data set [2]. For the same compound, the viability at 72 h, 10 µM in data set [3] stood at 105%.

Regarding `CC(C)(O)[C@@H]1CC[C@@](C)([C@H]2CC[C@]3(C)[C@@H]2[C@H](O)C[C@@H]2[C@@]4(C)CC[C@H](NC(=O)c5ccccc5O)C(C)(C)[C@@H]4CC[C@]23C)O1`, the Survival in data set [1] is reported as 36%; in data set [2], 61%. Further, in data set [3], the viability at 72 h, 10 µM worked out at 96%.

Consider `CC(C)(O)[C@H]1CC[C@@](C)([C@H]2CC[C@]3(C)[C@@H]2[C@H](O)C[C@@H]2[C@@]4(C)CC[C@H](NC(=O)c5ccc(N)cc5)C(C)(C)[C@@H]4CC[C@]23C)O1`, for which the Survival is 47% in data set [1] and 77% in data set [2]. Besides, in data set [3], the viability at 72 h, 10 µM came to 75%.

Consider `CC(C)(O)[C@@H]1CC[C@@](C)([C@H]2CC[C@]3(C)[C@@H]2[C@H](O)C[C@@H]2[C@@]4(C)CC[C@H](NC(=O)c5ccccc5)C(C)(C)[C@@H]4CC[C@]23C)O1`, for which the figures for the Survival in data set [1] and in data set [2] were 48% and 90%, respectively. Besides, the viability at 72 h, 10 µM in data set [3] was 116%.

`CC(C)(O)[C@H]1CC[C@@](C)([C@H]2CC[C@]3(C)[C@@H]2[C@H](O)C[C@@H]2[C@@]4(C)CC[C@H](NC(=O)CCCCCCCN)C(C)(C)[C@@H]4CC[C@]23C)O1`: the Survival is recorded as 38% in data set [1] and 84% in data set [2]. Further, in data set [3], the viability at 72 h, 10 µM is 80%.

For `CC(C)(O)[C@@H]1CC[C@@](C)([C@H]2CC[C@]3(C)[C@@H]2[C@H](O)C[C@@H]2[C@@]4(C)CC[C@H](O)C(C)(C)[C@@H]4CC[C@]23C)O1`, in data set [1], the Survival came to 104%. The viability at 72 h, 10 µM in data set [3] is 111%.

Take `CC(C)(O)[C@@H]1CC[C@@](C)([C@H]2CC[C@]3(C)[C@@H]2[C@H](O)C[C@@H]2[C@@]4(C)CC[C@H](NC(=O)CCCCCN)C(C)(C)[C@@H]4CC[C@]23C)O1`: the values for the Survival in data set [1] and in data set [2] were 101% and 105%, respectively. Moreover, the viability at 72 h, 10 µM in data set [3] is 79%.

As for `CC(C)(C)OC(=O)NCCCCCCCC(=O)N[C@H]1CC[C@]2(C)[C@H]3C[C@@H](O)[C@@H]4[C@@H]([C@]5(C)CC[C@H](C(C)(C)O)O5)CC[C@@]4(C)[C@]3(C)CC[C@H]2C1(C)C`, the Survival in data set [1] is listed as 39%; in data set [2] it was 54%. Moreover, in data set [3], the viability at 72 h, 10 µM is 106%.

For the compound `CCCCCCCC(=O)N[C@H]1CC[C@]2(C)[C@H]3C[C@@H](O)[C@@H]4[C@@H]([C@]5(C)CC[C@H](C(C)(C)O)O5)CC[C@@]4(C)[C@]3(C)CC[C@H]2C1(C)C`, the Survival in data set [1] was 39%; in data set [2], 56%. In data set [3], the viability at 72 h, 10 µM was 70%.

As for `CC(C)(O)[C@H]1CC[C@@](C)([C@H]2CC[C@]3(C)[C@@H]2[C@H](O)C[C@@H]2[C@@]4(C)CC[C@H](NC(=O)CCCCCN)C(C)(C)[C@@H]4CC[C@]23C)O1`, the Survival in data set [1] and in data set [2] was 91% each time. In addition, the viability at 72 h, 10 µM in data set [3] worked out at 86%.

For `CC(C)(O)[C@H]1CC[C@@](C)([C@H]2CC[C@]3(C)[C@@H]2[C@H](O)C[C@@H]2[C@@]4(C)CC[C@H](NC(=O)c5ccccc5)C(C)(C)[C@@H]4CC[C@]23C)O1`, the Survival is recorded as 39% in data set [1] and 59% in data set [2]. For the same compound, the viability at 72 h, 10 µM in data set [3] stood at 101%.

Regarding `CC(C)(C)OC(=O)NCC(=O)N[C@H]1CC[C@]2(C)[C@H]3C[C@@H](O)[C@@H]4[C@@H]([C@]5(C)CC[C@@H](C(C)(C)O)O5)CC[C@@]4(C)[C@]3(C)CC[C@H]2C1(C)C`, the Survival is 42% in data set [1] and 61% in data set [2]. For the same compound, the viability at 72 h, 10 µM in data set [3] came out at 96%.

In the case of `CC(C)(O)[C@H]1CC[C@@](C)([C@H]2CC[C@]3(C)[C@@H]2[C@H](O)C[C@@H]2[C@@]4(C)CC[C@H](NC(=O)CCCN)C(C)(C)[C@@H]4CC[C@]23C)O1`, the Survival in data set [1] was 85%; in data set [2], 100%. Moreover, the viability at 72 h, 10 µM in data set [3] turned out to be 77%.

`CCCC(=O)N[C@H]1CC[C@]2(C)[C@H]3C[C@@H](O)[C@@H]4[C@@H]([C@]5(C)CC[C@H](C(C)(C)O)O5)CC[C@@]4(C)[C@]3(C)CC[C@H]2C1(C)C`: the Survival in data set [1] turned out to be 55%; in data set [2] it was 89%. For the same compound, the viability at 72 h, 10 µM in data set [3] was found to be 103%.

Take `CC(C)(C)OC(=O)NCCCCCCCC(=O)N[C@H]1CC[C@]2(C)[C@H]3C[C@@H](O)[C@@H]4[C@@H]([C@]5(C)CC[C@@H](C(C)(C)O)O5)CC[C@@]4(C)[C@]3(C)CC[C@H]2C1(C)C`: the Survival is 41% in data set [1] and 54% in data set [2]. In addition, the viability at 72 h, 10 µM in data set [3] was determined as 111%.

With `CC(C)(C)OC(=O)NCCCCCC(=O)N[C@H]1CC[C@]2(C)[C@H]3C[C@@H](O)[C@@H]4[C@@H]([C@]5(C)CC[C@@H](C(C)(C)O)O5)CC[C@@]4(C)[C@]3(C)CC[C@H]2C1(C)C`, the Survival is reported as 40% in data set [1] and 65% in data set [2]. For the same compound, the viability at 72 h, 10 µM in data set [3] was 79%.

Turning to `CC(C)(O)[C@@H]1CC[C@@](C)([C@H]2CC[C@]3(C)[C@@H]2[C@H](O)C[C@@H]2[C@@]4(C)CC[C@H](N)C(C)(C)[C@@H]4CC[C@]23C)O1`, the figures for the Survival in data set [1] and in data set [2] were 88% and 102%, respectively. Also, in data set [3], the viability at 72 h, 10 µM was 91%.

For `CC(C)(C)OC(=O)Nc1ccc(C(=O)N[C@H]2CC[C@]3(C)[C@H]4C[C@@H](O)[C@@H]5[C@@H]([C@]6(C)CC[C@H](C(C)(C)O)O6)CC[C@@]5(C)[C@]4(C)CC[C@H]3C2(C)C)cc1`, the figures for the Survival in data set [1] and in data set [2] were 46% and 54%, respectively. Also, the viability at 72 h, 10 µM in data set [3] is 77%.

Turning to `CC(C)(C)OC(=O)NCCCC(=O)N[C@H]1CC[C@]2(C)[C@H]3C[C@@H](O)[C@@H]4[C@@H]([C@]5(C)CC[C@@H](C(C)(C)O)O5)CC[C@@]4(C)[C@]3(C)CC[C@H]2C1(C)C`, the Survival in data set [1] is 44%; in data set [2], 90%. Further, the viability at 72 h, 10 µM in data set [3] amounted to 94%.

As to `CCCCCC(=O)N[C@H]1CC[C@]2(C)[C@H]3C[C@@H](O)[C@@H]4[C@@H]([C@]5(C)CC[C@@H](C(C)(C)O)O5)CC[C@@]4(C)[C@]3(C)CC[C@H]2C1(C)C`, the Survival in data set [1] was 44%; in data set [2], 78%. Moreover, the viability at 72 h, 10 µM in data set [3] came out at 98%.

Consider `CC(C)(C)OC(=O)NCCCC(=O)N[C@H]1CC[C@]2(C)[C@H]3C[C@@H](O)[C@@H]4[C@@H]([C@]5(C)CC[C@H](C(C)(C)O)O5)CC[C@@]4(C)[C@]3(C)CC[C@H]2C1(C)C`, for which the Survival in data set [1] amounted to 34%; in data set [2], 48%. Also, the viability at 72 h, 10 µM in data set [3] came out at 67%.
